Measured values published in ChEMBL document CHEMBL4622838, “Deuteration of the farnesyl terminal methyl groups of δ-tocotrienol and its effects on the metabolic stability and ability of inducing G-CSF production” (Bioorg Med Chem, 2020).
The source made the active and inactive calls. No cut-off for these calls is given here.

What was measured:
[1] = AUC (0 to last) in CD2F1 mouse at 50 mg/kg, iv measured up to 24 hrs; type: ADME, organism-based; parameters: dose 50 mg/kg, route intravenous, time 0 - last; settings: in vivo
In short: (§1)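 Single IV bolus in CD2F1 mice, emulsified in PBS with 33% PEG400 and 2% tween 80 (150 µL/mouse, 0.22 µm filtered), n = 4 per group. Retro-orbital blood into EDTA-K tubes at 0, 5, 10, 30 min and 1, 2, 4, 6, 12, 24 h. Plasma extracted with methanol/ascorbic acid plus heptane/BHT, internal standard, HPLC-fluorescence.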

[2] = Cmax in CD2F1 mouse at 200 mg/kg, sc measured up to 24 hrs; type: ADME, organism-based; parameters: dose 200 mg/kg, route subcutaneous; settings: in vivo
In short: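 Single subcutaneous dose, 200 mg/Kg, emulsified in PBS with 5% tween 80, 100 µL/mouse, filter-sterilized; n = 4 per group. Retro-orbital blood into EDTA potassium tubes at 0, 7.5, 15, 30 min, 1, 2, 4, 6, 8, 12, 24 h; plasma at -80 °C. Heptane/methanol extraction with internal standard, HPLC-fluorescence; peak concentration taken from the concentration-time profile.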

[3] = AUC (0 to last) in CD2F1 mouse at 200 mg/kg, sc measured up to 24 hrs; type: ADME, organism-based; parameters: dose 200 mg/kg, route subcutaneous, time 0 - last; settings: in vivo
In short: as §1, with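 “SC injection” for “IV bolus”, “5%” for “33% PEG400 and 2%”, “(100” for “(150”, “7.5, 15,” for “5, 10,”, “6, 8,” for “6,”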

[4] = Intrinsic clearance in mouse liver microsomes; type: ADME, Microsome
In short: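 Mouse liver microsomes (5 mg protein/mL) in potassium phosphate buffer pH 7.4 with EDTA; compound 1 µM preincubated 30 min at 37 °C, reaction started with NADPH-generating system (NADP⁺, glucose-6-phosphate, MgCl₂, G6PDH); no-NADPH control. Sampled at 5, 15, 30 min into cold acetonitrile with internal standard; percent remaining measured; half-life and clearance calculated; n = 3.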

[5] = Half life in mouse liver microsomes; type: ADME, Microsome
[6] = Metabolic stability in mouse liver microsomes assessed as compound degradation at 1 uM preincubated for 30 mins followed by NADPH addition measured up to 30 mins by HPLC-UV analysis; type: ADME, Microsome; settings: 0.5 h
In short: (§2)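 Mouse liver microsomes (5 mg protein/mL) in 0.2 M potassium phosphate, pH 7.4, with EDTA. Test compound at 1 µM preincubated 30 min at 37 °C, then started with an NADPH-generating system (NADP⁺, Glc-6-PO₄, MgCl₂, G6PDH); controls received buffer in place of NADPH. Sampled at 5, 15 and 30 min into cold acetonitrile containing GT3 internal standard. Percent remaining reported, n = 3.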

[7] = Clearance in CD2F1 mouse at 50 mg/kg, iv measured up to 24 hrs; type: ADME, organism-based; settings: in vivo
In short: (§3)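 Single IV bolus, 50 mg/Kg, emulsified in PBS with 33% PEG400 and 2% tween 80, 150 µL/mouse, filter-sterilized; n = 4 per group. Retro-orbital blood into EDTA potassium tubes at 0, 5, 10, 30 min, 1, 2, 4, 6, 12, 24 h. Plasma extracted with methanol (2% ascorbic acid) and heptane (1% BHT) plus internal standard; HPLC-fluorescence quantitation.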

[8] = Volume of distribution in CD2F1 mouse at 50 mg/kg, iv measured up to 24 hrs; type: ADME, organism-based; settings: in vivo; in short: as §3
[9] = AUC (0 to infinity) in CD2F1 mouse at 50 mg/kg, iv measured up to 24 hrs; type: ADME, organism-based; parameters: dose 50 mg/kg, time infinity, route intravenous; settings: in vivo; in short: as §1
[10] = Plasma concentration in CD2F1 mouse at 200 mg/kg, sc administered as single dose measured after 1 hr by HPLC-fluorescence analysis; type: ADME, organism-based
In short: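 Single subcutaneous dose of 200 mg/Kg in CD2F1 mice, emulsified in PBS with 5% tween 80 and filter-sterilized, n = 3–4. Retro-orbital blood drawn at 0 min to 24 h. Plasma mixed with internal standard, methanol containing 2% ascorbic acid and heptane containing 1% BHT. Upper layer dried under N₂, reconstituted in methanol and quantified by HPLC-fluorescence.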

[11] = Metabolic stability in mouse live microsomes assessed as compound degradation in absence of NADPH; type: ADME, Liver, Microsome; in short: as §2
Mus musculus [12] = experiment: Induction of G-CSF production in CD2F1 mouse at 200 mg/kg, sc by G-CSF ELISA kit method; type: functional, organism-based; settings: TDE = time-dependent effect
In short: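 CD2F1 mice, subcutaneous dose of 0.5 mM/Kg (200 mg/Kg) emulsified in PBS with 5% tween 80, n = 3–4. Blood taken into EDTA-K tubes at 8, 12, 24 and 48 h. Plasma spun at 1200 rpm, 15 min, 4 °C and held at −80 °C. G-CSF measured by mouse ELISA, each sample run in duplicate and averaged, with a standard curve on every plate.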

Mus musculus [13] = experiment: Induction of G-CSF production in CD2F1 mouse at 200 mg/kg, sc pretreated with ketoconazole after 24 hrs by G-CSF ELISA kit method; type: functional, organism-based
In short: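 CD2F1 mice received ketoconazole in corn oil (5 mg/250 µL/mouse) by oral gavage at 26, 14 and 2 h before drug. Drug then given subcutaneously at 200 mg/Kg in 5% tween 80/PBS, n = 3. Plasma collected at 8 and 24 h. G-CSF measured by ELISA in duplicate against a per-plate standard curve.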

| Compound | AUClast [1] [ng·h/mL] | Cmax [2] [ng/mL] | AUClast [3] [ng·h/mL] | CLH [4] [µL/min/mg] | t1/2 [5] [h] | Stability [6] | CL [7] [mL/min/kg] | Vd [8] [L/kg] | AUC [9] [ng·h/mL] | concentration at 1 h [10] [ng/mL] | Stability [11] | Activity (Mus musculus [12]) | Activity (Mus musculus [12]; tested as the 2H-labelled form) | Activity (Mus musculus [13]) | Activity (Mus musculus [13]; tested as the 2H-labelled form) |
| --- | --- | --- | --- | --- | --- | --- | --- | --- | --- | --- | --- | --- | --- | --- | --- |
| [2H]C([2H])([2H])C(=CCC/C(C)=C/CC/C(C)=C/CC[C@]1(C)CCc2cc(O)cc(C)c2O1)C([2H])([2H])[2H] | 34213 | 970 | 11354 | 3580 | 2.642 | Unstable | 23.3 | 21.3 | 35707 | 800 to 1000 | Stable |  |  |  |  |
| CC(C)=CCC/C(C)=C/CC/C(C)=C/CC[C@]1(C)CCc2cc(O)cc(C)c2O1 [DELTA-TOCOTRIENOL] | 32804 | 810 | 10314 | 5260 | 1.778 | Unstable | 24.92 | 20.7 | 33456 | 800 to 1000 | Stable | Tde | Tde | Active | Active |
